Assay results reported in ChEMBL document CHEMBL4622992, “New Polyaminoisoprenyl Antibiotics Enhancers against Two Multidrug-Resistant Gram-Negative Bacteria from Enterobacter and Salmonella Species” (J Med Chem, 2020).
Converted amounts (≈) assume the structure as drawn. The source made the active and inactive calls. The rule behind the calls is not given here.

Assays:
Klebsiella aerogenes [1] = experiment: Potentiation of nalidixic acid-induced antibacterial activity against Enterobacter aerogenes Ea289 assessed as ratio of the nalidixic acid alone MIC to nalidixic acid MIC in presence of MIC/4 level of compound incubated for 18 hrs
Klebsiella aerogenes [2] = experiment: Potentiation of chloramphenicol-induced antibacterial activity against Enterobacter aerogenes Ea289 assessed as ratio of the chloramphenicol alone MIC to […] in presence of MIC/4 level of compound incubated for 18 hrs; type: functional
How it was run: (§1)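 Broth microdilution in MH broth, 10^5 CFU inoculum, two-fold antibiotic dilutions, with or without compound at MIC/4. MIC is the lowest concentration with no visible growth after 18 h at 37°C. Gain is antibiotic MIC alone divided by MIC with compound. MICs repeated in at least three independent experiments; up to 5% DMSO.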

Klebsiella aerogenes [3] = experiment: Potentiation of chloramphenicol-induced antibacterial activity against Enterobacter aerogenes Ea289 assessed as efficiency index by measuring sum of gain factor for each test compound reported for chloramphenicol/nalidixic acid/doxycycline/erythromycin and divided by concentration of test compound; type: functional; details: pooled result: one value given for 2 cell lines, strains, targets or settings
How it was run: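 Gain factors (antibiotic MIC alone / MIC with compound at MIC/4; broth dilution, 18 h, 37°C) for erythromycin, doxycycline, nalidixic acid and chloramphenicol are summed, then divided by the compound concentration used in the assay.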

[4] = Toxicity index, ratio of IC50 for toxicity in CHO cells to concentration of test compound causing at least 8 times decrease of MIC of almost 3 antibiotics (chloramphenicol/nalidixic acid/doxycycline/erythromycin ) against Enterobacter aerogenes Ea289; type: cell-based; details: hamster, pooled result: one value given for 2 cell lines, strains, targets or settings
Klebsiella aerogenes [5] = experiment: Antibacterial activity against Enterobacter aerogenes Ea289 assessed as inhibition of bacterial growth incubated for 18 hrs; type: organism-based
How it was run: (§2)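 Broth microdilution per CA-SFM in MH broth; inoculum 10⁵ CFU in 200 µL with two-fold serial dilutions; compounds dissolved in DMSO, up to 5% DMSO on bacteria. MIC = lowest concentration with no visible growth after 18 h at 37°C. Repeated at least three times independently.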

Klebsiella aerogenes [6] = experiment: Potentiation of doxycycline-induced antibacterial activity against Enterobacter aerogenes Ea289 assessed as ratio of the doxycycline alone MIC to doxycycline MIC in presence of MIC/4 level of compound incubated for 18 hrs; type: functional
How it was run: as §1

Klebsiella aerogenes [7] = experiment: Potentiation of erythromycin-induced antibacterial activity against Enterobacter aerogenes Ea289 assessed as ratio of the erythromycin alone MIC to erythromycin MIC in presence of MIC/4 level of compound incubated for 18 hrs
Salmonella typhimurium [8] = experiment: Potentiation of nalidixic acid-induced antibacterial activity against Salmonella enterica subsp. enterica serovar Typhimurium BN10055 assessed as ratio of the nalidixic acid alone MIC to […] in presence of MIC/4 level of compound incubated for 18 hrs; type: functional
How it was run: as §1

[9] = Toxicity in CHO cells assessed as reduction in cell viability incubated for 24 hrs by WST1 assay; type: cell-based; details: Chinese hamster (Cricetulus griseus)
How it was run: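 CHO-K1 cells in McCoy's 5A with 10% FCS, exposed in triplicate to 30–1200 μM compound for 24 h at 37°C. After PBS washes, 30 min in medium with 10% WST-1; absorbance at 450 nm. IC50 is the concentration giving 50% loss of viable cells.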

Salmonella typhimurium [10] = experiment: Potentiation of doxycycline-induced antibacterial activity against Salmonella enterica subsp. enterica serovar Typhimurium BN10055 assessed as ratio of the doxycycline alone MIC to doxycycline MIC in presence of MIC/4 level of compound incubated for 18 hrs; type: functional
How it was run: as §1

Salmonella typhimurium [11] = experiment: Antibacterial activity against Salmonella enterica subsp. enterica serovar Typhimurium BN10055 assessed as inhibition of bacterial growth incubated for 18 hrs; type: organism-based
How it was run: as §2

Salmonella typhimurium [12] = experiment: Potentiation of chloramphenicol-induced antibacterial activity against Salmonella enterica subsp. enterica serovar Typhimurium BN10055 assessed as ratio of the chloramphenicol alone MIC to […] in presence of MIC/4 level of compound incubated for 18 hrs; type: functional
How it was run: as §1

Salmonella typhimurium [13] = experiment: Antibacterial activity against Salmonella enterica subsp. enterica serovar Typhimurium BN10055 containing deltaacrB mutant assessed as inhibition of bacterial growth incubated for 18 hrs; type: organism-based
How it was run: as §2

Klebsiella aerogenes [14] = experiment: Antibacterial activity against Enterobacter aerogenes Ea289 containing deltaacrB mutant assessed as inhibition of bacterial growth incubated for 18 hrs; type: organism-based
How it was run: as §2

Salmonella typhimurium [15] = experiment: Potentiation of erythromycin-induced antibacterial activity against Salmonella enterica subsp. enterica serovar Typhimurium BN10055 assessed as ratio of the erythromycin alone MIC to erythromycin MIC in presence of MIC/4 level of compound incubated for 18 hrs; type: functional
How it was run: as §1

[16] = Toxicity in BALB/cByJ mouse assessed as induction of toxic signs at 50 uM, ip measured after 48 hrs; type: organism-based; details: in vivo
Klebsiella aerogenes [17] = experiment: Induction of cell transmembrane potential disruption in Enterobacter aerogenes Ea289 assessed as membrane potential by measuring fluorescence level at 100 uM by [DiSC3(5)] based assay (reference value: 0.2%)
Klebsiella aerogenes [18] = experiment: Induction of outer cell membrane permeabilization in Enterobacter aerogenes Ea289 assessed as induction of nitrocefin hydrolysis at 100 uM incubated for 15 mins; type: organism-based
How it was run: (§3)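 Cells at OD600 0.25 in phosphate buffer (20 mM K2HPO4, 1 mM MgCl2, pH 7.0) with 5 μM CCCP, mixed with nitrocefin 50 μg/mL, then compound at 100 μM. Periplasmic β-lactamase hydrolysis followed by absorbance at 490 nm every 30 s at 37°C.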

Salmonella typhimurium [19] = experiment: Potentiation of doxycycline-induced antibacterial activity against Salmonella typhimurium assessed as mouse survival rate at 0.5 mg/kg, ip co-treated with 64 mg/kg for doxycycline (reference value: 0%); type: functional, Salmonella enterica subsp. enterica serovar Typhimurium
How it was run: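 Female BALB/cByJ mice, 5-6 weeks, anaesthetized with sevoflurane, infected ip with 200 µL of S. Typhimurium at 10² CFU/mL. Daily dosing with saline, doxycycline 64 mg/kg alone, or doxycycline 64 mg/kg plus 0.5 mg/kg compound. Mice weighed daily; sacrificed at day 1 (n=3), 3 (n=3) or 7 (n=6).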

Klebsiella aerogenes [20] = experiment: Induction of outer cell membrane permeabilization in Enterobacter aerogenes Ea289 assessed as induction of H33342 dye penetration at 100 uM; type: organism-based
Klebsiella aerogenes [21] = experiment: Induction of outer cell membrane permeabilization in Enterobacter aerogenes Ea289 assessed as induction of nitrocefin hydrolysis at 100 uM measured during initial 200 secs; type: organism-based
How it was run: as §3

Klebsiella aerogenes [22] = experiment: Inhibition of AcrAB-TolC in Enterobacter aerogenes Ea289 assessed as retention of 1,2'diNA dye within bacterial membranes at 100 uM relative to control; design: scale not given: the % may be the effect or the level left
How it was run: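 Stationary-phase cells at OD600 0.25 in potassium phosphate buffer pH 7.0 with CCCP 5 µM, loaded overnight with 1,2'-diNA 32 µM at 37°C, washed, compound added at 100 µM. Glucose 50 mM added at 300 s to energize efflux. Fluorescence (ex 370/em 420 nm) read every 30 s at 37°C; PAβN 100 µM as reference.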

[23] = Toxicity in BALB/cByJ mouse assessed as effect on mouse survival at 50 uM, ip measured after 48 hrs; type: organism-based; details: in vivo

Compound | Ratio (Klebsiella aerogenes [1]) | Ratio (Klebsiella aerogenes [2]) | Activity_index (Klebsiella aerogenes [3]) | selectivity ratio [4] | MIC (Klebsiella aerogenes [5]) [µM] | Ratio (Klebsiella aerogenes [6]) | Ratio (Klebsiella aerogenes [7]) | Ratio (Salmonella typhimurium [8]) | IC50 at 24 h [9] [µM] | Ratio (Salmonella typhimurium [10]) | MIC (Salmonella typhimurium [11]) [µM] | Ratio (Salmonella typhimurium [12]) | MIC (Klebsiella aerogenes [14]) [µM] | Ratio (Salmonella typhimurium [15]) | other results
CC(C)=CCCC(C)=CCNCCNCCNCCNCCNCCN | 4 | 8 | 0 | 0.06 | > 500 | 2 | 1 | 16 | > 150 | 4 | > 500 | 8 |  |  | 
CC(C)=CCC/C(C)=C\CCC(C)=CCNCCCCCCCCCCCCN | 1 | 2 |  |  |  | 2 | 1 | 8 | 25.3 | 8 |  | 4 | 7.8 (≈ 3.16 µg/mL) | 2 | MIC (Salmonella typhimurium [13]): 3.9 µM (≈ 1.58 µg/mL)
CC(C)=CCC/C(C)=C\CCC(C)=CCNCCNCCNCCNCCNCCN | 8 | 4 | 2.88 | 10.7 |  | 16 | 4 | 32 | 41.7 | 16 |  | 8 | 7.8 (≈ 3.41 µg/mL) | 2 | 
CC(C)=CCCC(C)=CCNCCCN(CCCN)CCCN | 8 | 8 | 3.65 | 16.2 |  | 32 | 16 | 128 | 127 | 16 |  | 16 |  | 4 | Activity [16]: Non-Toxic; Activity (Klebsiella aerogenes [17]): 1%; Activity (Klebsiella aerogenes [18]): Active; Survival (Salmonella typhimurium [19]): 43%; Activity (Klebsiella aerogenes [20]): Active; Activity (Klebsiella aerogenes [21]): inactive; Activity (Klebsiella aerogenes [22]): 68%; Activity [23]: Non-Toxic
CC(C)=CCCC(C)=CCNCCNCCNCCN | 2 | 8 | 0 | 0.06 | > 500 |  |  | 16 | > 150 |  | > 500 | 4 |  |  | 
